Results from ChEMBL document CHEMBL4765365, “Design, synthesis and antitumour evaluation of pyrrolo[1,2-f]-phenanthridine and dibenzo[f,h]pyrrolo[1,2-b]isoquinoline derivatives” (Eur J Med Chem, 2020).

Tests used:
[1] = system: HCT-116; assay: Cytotoxicity against human HCT-116 cells assessed as reduction in cell viability incubated for 72 hrs by XTT assay; type: functional, cell-based; conditions: HCT-116, 72 h
[2] = system: HCT-116; assay: Induction of cell cycle arrest in human HCT-116 cells assessed as G0 phase at 0.375 uM measured at 0 hrs by PI staining based flow cytometry analysis (reference value: 0.7 +/- 0.2 %); type: functional
[3] = system: HCT-116; assay: Induction of cell cycle arrest in human HCT-116 cells assessed as S phase at 0.375 uM measured at 0 hrs by PI staining based flow cytometry analysis (reference value: 12.4 +/- 6.2 %); type: functional
[4] = system: HCT-116; assay: Induction of cell cycle arrest in human HCT-116 cells assessed as G0 phase at 0.375 uM incubated for 12 hrs by PI staining based flow cytometry analysis (reference value: 2.2 +/- 1.7 %); type: functional
[5] = system: HCT-116; assay: Induction of cell cycle arrest in human HCT-116 cells assessed as S phase at 0.375 uM incubated for 24 hrs by PI staining based flow cytometry analysis (reference value: 21.2 +/- 5.4 %); type: functional
[6] = system: HCT-116; assay: Induction of cell cycle arrest in human HCT-116 cells assessed as S phase at 0.375 uM incubated for 36 hrs by PI staining based flow cytometry analysis (reference value: 7.9 +/- 3.7 %); type: functional
[7] = system: HCT-116; assay: Induction of cell cycle arrest in human HCT-116 cells assessed as G1 phase at 0.75 uM measured at 0 hrs by PI staining based flow cytometry analysis (reference value: 52 +/- 5.1 %); type: functional
[8] = system: HCT-116; assay: Induction of cell cycle arrest in human HCT-116 cells assessed as S phase at 0.75 uM incubated for 12 hrs by PI staining based flow cytometry analysis (reference value: 15.5 +/- 0.2 %); type: functional
[9] = system: HCT-116; assay: Induction of cell cycle arrest in human HCT-116 cells assessed as G1 phase at 1.5 uM incubated for 12 hrs by PI staining based flow cytometry analysis (reference value: 53.6 +/- 4.5 %); type: functional
[10] = system: HCT-116; assay: Induction of cell cycle arrest in human HCT-116 cells assessed as S phase at 1.5 uM incubated for 24 hrs by PI staining based flow cytometry analysis (reference value: 21.2 +/- 5.4 %); type: functional
[11] = system: HCT-116; assay: Induction of cell cycle arrest in human HCT-116 cells assessed as S phase at 1.5 uM incubated for 36 hrs by PI staining based flow cytometry analysis (reference value: 7.9 +/- 3.7 %); type: functional
[12] = system: HCT-116; assay: Induction of cell cycle arrest in human HCT-116 cells assessed as G2/M phase at 1.5 uM incubated for 36 hrs by PI staining based flow cytometry analysis (reference value: 23.6 +/- 1 %); type: functional
[13] = system: NCI-H460; assay: Induction of cell cycle arrest in human NCI-H460 cells assessed as G2/M phase at 0.75 uM measured at 0 hrs by PI staining based flow cytometry analysis (reference value: 25.2 +/- 4 %); type: functional
[14] = system: NCI-H460; assay: Induction of cell cycle arrest in human NCI-H460 cells assessed as G0 phase at 0.75 uM incubated for 12 hrs by PI staining based flow cytometry analysis (reference value: 2.9 +/- 2.4 %); type: functional
[15] = system: NCI-H460; assay: Induction of cell cycle arrest in human NCI-H460 cells assessed as G1 phase at 0.75 uM incubated for 12 hrs by PI staining based flow cytometry analysis (reference value: 66 +/- 10 %); type: functional
[16] = system: NCI-H460; assay: Induction of cell cycle arrest in human NCI-H460 cells assessed as S phase at 0.75 uM incubated for 12 hrs by PI staining based flow cytometry analysis (reference value: 11.2 +/- 4.3 %); type: functional
[17] = system: NCI-H460; assay: Induction of cell cycle arrest in human NCI-H460 cells assessed as G2/M phase at 0.75 uM incubated for 24 hrs by PI staining based flow cytometry analysis (reference value: 21 +/- 6.7 %); type: functional
[18] = system: NCI-H460; assay: Induction of cell cycle arrest in human NCI-H460 cells assessed as G1 phase at 0.75 uM incubated for 36 hrs by PI staining based flow cytometry analysis (reference value: 57.9 +/- 3.6 %); type: functional
[19] = system: NCI-H460; assay: Induction of cell cycle arrest in human NCI-H460 cells assessed as G0 phase at 1.5 uM incubated for 12 hrs by PI staining based flow cytometry analysis (reference value: 2.9 +/- 2.4 %); type: functional
[20] = system: NCI-H460; assay: Induction of cell cycle arrest in human NCI-H460 cells assessed as S phase at 1.5 uM incubated for 24 hrs by PI staining based flow cytometry analysis (reference value: 11.7 +/- 6.1 %); type: functional
[21] = system: NCI-H460; assay: Induction of cell cycle arrest in human NCI-H460 cells assessed as G1 phase at 1.5 uM incubated for 36 hrs by PI staining based flow cytometry analysis (reference value: 57.9 +/- 3.6 %); type: functional
[22] = system: NCI-H460; assay: Induction of cell cycle arrest in human NCI-H460 cells assessed as G2/M phase at 3 uM measured at 0 hrs by PI staining based flow cytometry analysis (reference value: 25.2 +/- 4 %); type: functional
[23] = system: NCI-H460; assay: Induction of cell cycle arrest in human NCI-H460 cells assessed as G1 phase at 3 uM incubated for 12 hrs by PI staining based flow cytometry analysis (reference value: 66 +/- 10 %); type: functional
[24] = system: NCI-H460; assay: Induction of cell cycle arrest in human NCI-H460 cells assessed as G0 phase at 3 uM incubated for 24 hrs by PI staining based flow cytometry analysis (reference value: 1.6 +/- 0.6 %); type: functional
[25] = system: NCI-H460; assay: Induction of cell cycle arrest in human NCI-H460 cells assessed as G1 phase at 3 uM incubated for 24 hrs by PI staining based flow cytometry analysis (reference value: 56.8 +/- 7.6 %); type: functional
[26] = system: NCI-H460; assay: Induction of cell cycle arrest in human NCI-H460 cells assessed as S phase at 3 uM incubated for 24 hrs by PI staining based flow cytometry analysis (reference value: 11.7 +/- 6.1 %); type: functional
[27] = system: NCI-H460; assay: Induction of cell cycle arrest in human NCI-H460 cells assessed as G2/M phase at 3 uM incubated for 24 hrs by PI staining based flow cytometry analysis (reference value: 21 +/- 6.7 %); type: functional
[28] = system: NCI-H460; assay: Induction of cell cycle arrest in human NCI-H460 cells assessed as G0 phase at 3 uM incubated for 36 hrs by PI staining based flow cytometry analysis (reference value: 2.8 +/- 0.7 %); type: functional
[29] = system: NCI-H460; assay: Induction of cell cycle arrest in human NCI-H460 cells assessed as S phase at 3 uM incubated for 36 hrs by PI staining based flow cytometry analysis (reference value: 7.6 +/- 3.9 %); type: functional
[30] = Toxicity in nude mouse xenografted with human HCT-116 cells assessed as reduction in body weight at 30 mg/kg, iv administered for 5 days and repeated cycle for 2 days interval and measured on day 24; type: organism-based; conditions: in vivo, 576 h, time 24 day
Outline: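 Nude mice carried human HCT116 colorectal xenografts. Dosing was i.v. at 30 mg/kg once daily for five days (QD×5), and this cycle was given twice with a 2-day gap. Body weight was tracked against vehicle-treated mice, with tumour assessment at day 24.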

[31] = Solubility in mixture of ethanol/PEG400/Cremophor EL/0.9% saline; type: physicochemical; conditions: buffer

For OCc1cn2c3ccccc3c3ccccc3c2c1CO, the IC50 [1] was 1.12 µM, the Activity [2] was 0.6% and the Activity [3] was 12.4%. For the same molecule, the Activity [4] was 1.8%, the Activity [5] was 17.2% and the Activity [6] was 8.2%. It also gave an Activity [7] of 52%, an Activity [8] of 16.9% and an Activity [9] of 48.8%. For the same molecule, the Activity [10] was 5.7%, the Activity [11] was 6.1% and the Activity [12] was 20.7%. The Activity [13] was 24.2%, the Activity [14] was 3.7% and the Activity [15] was 53%. The Activity [16] was 14.2%, the Activity [17] was 24.1% and the Activity [18] was 67.8%. For the same molecule, the Activity [19] was 2.6%, the Activity [20] was 8.6% and the Activity [21] was 73.1%. For the same molecule, the Activity [22] was 24.6%, the Activity [23] was 53.3% and the Activity [24] was 5.2%. It also gave an Activity [25] of 49.3%, an Activity [26] of 10.9% and an Activity [27] of 30%. For the same molecule, the Activity [28] was 8.7%, the Activity [29] was 9.6% and the Activity [30] was “Non-Toxic”. The solubility [31] was “Soluble”.
